An excerpt weighted towards active compounds, which were near 3.5% of everything screened.
MrgX1 antagonist: blocks BAM8-22 activation of human MrgX1 receptor | MRGX1-HEK293 calcium flux, Fluo-4, BAM8-22 antagonism; hits give low values | AID 588676 | B-score at 10 µM | 1.3% of 310,000 active;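 active = calcium-response B-score plate-corrected more than 3 library SD below zero, starting fluorescence within 5 deviations, no agonist response on first addition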;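 note: peak minus trough fluorescence over baseline after final BAM8-22 challenge near maximal dose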
Target sequence (Q96LB2 whole entry, looked up): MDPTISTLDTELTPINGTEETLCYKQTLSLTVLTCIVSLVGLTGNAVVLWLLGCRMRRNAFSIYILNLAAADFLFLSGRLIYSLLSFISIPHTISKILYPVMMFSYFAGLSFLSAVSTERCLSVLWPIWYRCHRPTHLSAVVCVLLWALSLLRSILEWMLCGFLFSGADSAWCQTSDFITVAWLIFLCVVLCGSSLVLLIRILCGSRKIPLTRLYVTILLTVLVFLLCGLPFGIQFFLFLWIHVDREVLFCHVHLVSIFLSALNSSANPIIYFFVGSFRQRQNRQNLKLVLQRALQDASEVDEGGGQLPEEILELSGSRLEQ
MrgX1 ag: agonists of human MrgX1 receptor. Q96LB2. B-score at 10 µM. 0.44% of 310,000 active. MrgX1-HEK293 cells, Fluo-4 calcium fluorescence, agonist mode; hits give high values. AID 588627;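 active = calcium response B-score plate-corrected fluorescence ratio at least 3 library SD, with starting fluorescence B-score inside 5 SD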
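Test system: HEK293 cells stably expressing human MrgX1 receptor; Input: fifteen thousand cells per well; Dosing: compound delivered in addition one of three; Schedule: overnight seeding, then 1 h dark dye loading; Technique: Fluo-4 NW calcium fluorescence; Measure: B-scored fluorescence response ratio; Controls: positive and negative controls per plate.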
MrgX1 allo act: human MrgX1 positive allosteric modulation, primary screen; Q96LB2; MrgX1-HEK293, Fluo-4 calcium flux, FDSS; hits give high values; B-score at 10 µM; 0.63% of 310,000 active; AID 588675;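 active = plate-corrected calcium response at least 3 library SD above typical, normal starting fluorescence, not activating the receptor alone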;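 note: compound read alongside a low EC10 to EC30 dose of BAM8-22 agonist; peak minus trough fluorescence over baseline measured at the second addition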
RGS4 inh: human RGS4 inhibition; HEK293 M3R/RGS4 inducible, Fluo-4 calcium flux; hits give high values; triggered by carbachol at its EC20; 0.45% of 310,000 active; B-score at 10 µM; P49798;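 active = B-score, a plate-corrected calcium signal, over three deviations above library mean, with baseline fluorescence within five deviations of library mean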;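 note: RGS4 expression induced by doxycycline in cells with stable M3 receptor; B-score is computed from the integrated fluorescence ratio over baseline after carbachol; higher B-score means a larger calcium signal and so more RGS4 inhibition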
Target sequence (P49798 whole entry, looked up): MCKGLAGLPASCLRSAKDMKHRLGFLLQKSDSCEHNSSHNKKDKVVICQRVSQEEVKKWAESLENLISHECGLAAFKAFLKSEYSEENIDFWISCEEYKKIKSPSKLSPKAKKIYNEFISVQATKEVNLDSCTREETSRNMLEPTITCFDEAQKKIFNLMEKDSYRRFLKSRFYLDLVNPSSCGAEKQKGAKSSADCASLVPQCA
RGS4 pot: potentiators or activators of RGS4 | HEK293 M3R/inducible RGS4, carbachol calcium flux Fluo4; hits give low values | B-score at 10 µM | 0.92% of 310,000 active | AID 463111;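 active = B-score of the integrated calcium signal more than 4 SD below the library mean, with starting fluorescence not abnormally high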;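 note: negative B-score means reduced calcium response which marks RGS4 activation or potentiation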
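Assay system: Inducible-RGS4 HEK293 cells carrying M3 receptor | Schedule: Compound preincubation 20 min at room temperature before agonist | Signal: Kinetic calcium fluorescence imaging with Fluo4-AM dye, 2 µM | Read-out basis: B score from integrated fluorescence ratio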
* hit, by the source's call; i = inactive; / = not tested or not shown.

SMILES	MrgX1 antagonist	MrgX1 ag	MrgX1 allo act	RGS4 inh	RGS4 pot
N#C/C(=C\c1ccc(C#N)cc1)C(=O)N1CCCC1	i	i	i	5.1*	i
Cc1ccc(C(C)C)c(OCc2nn(CC(=O)c3ccc(OC(F)F)cc3)c3[n+]2CCCCC3)c1	-5.5*	i	i	i	i
COc1cc([N+](=O)[O-])cc(/C=N/NC(=O)CC#N)c1O	/	/	/	i	i
COc1ccc(C(CNC(=O)C2CCN(S(=O)(=O)c3ccc(F)cc3)CC2)N(C)C)cc1 (stereo unspecified)	i	i	i	i	i
COc1ccccc1/C=C/C=N/n1c(-c2ccccn2)n[nH]c1=S	i	i	i	i	i
O=C(CCc1nnc(CCCCc2ccccc2)o1)NCCn1cccn1	i	i	i	i	i
O=C(COC(=O)c1ccc(CNS(=O)(=O)c2ccc(F)c(Cl)c2)cc1)NC1CCCCCCC1	i	i	i	i	i
COc1cccc(C2=NOC(C(=O)NCCCn3ccnc3)C2)c1 (stereo unspecified)	-6.5*	i	i	i	i
Cc1cc2n(n1)C(c1ccccc1)CC(c1ccc(Br)cc1)=N2 (stereo unspecified)	i	i	15*	/	/
Cc1cccc(C(=O)N2CCCC(N3CCN(c4ccccc4)CC3)C2)n1 (stereo unspecified)	i	i	i	i	i
c1ccc(-c2nc(N3CCOCC3)cc(N3CCOCC3)n2)cc1	i	i	i	i	i
CC(=O)C1C(c2ccc([N+](=O)[O-])cc2)c2c(noc2C)CC1(C)O (stereo unspecified)	i	i	i	i	-8.5*
O=[n+]1cc(-c2ccc(Br)cc2)n([O-])c2c1CCC2	-4.6*	i	i	i	i
CCC(=O)Nc1cccc(C2=NOC3(C2)C[C@@H](C(N)=O)N(C(=O)c2ccccc2C(=O)c2ccccc2)C3)c1 (stereo partly specified)	-8*	i	i	i	i
COc1ccc(CCC(=O)N2CCN(C(=O)c3ccccc3)CC2)cc1	i	i	i	i	i
Cc1ccc(S(=O)(=O)N(C)C)cc1NC(=O)CSc1nc2ccccc2c(=O)n1CC1CCCO1 (stereo unspecified)	i	i	i	i	i
COc1ccc(-c2csc(NC(=S)NC(=O)c3cccs3)n2)cc1OC	/	/	/	i	-7.3*
CCC(C)c1ccc(C(C)NC(=S)NC2CCCCC2)cc1 (stereo unspecified)	i	i	i	i	-8.4*
COc1ccc(CCn2c(=N)c(S(=O)(=O)c3ccc(Cl)cc3)cc3c(=O)n4ccccc4nc32)cc1	-5.5*	i	i	i	i
CCCCCC(=O)NN1C(=S)N(c2ccc(OC)cc2)C(=O)C1CC(=O)Nc1ccccc1 (stereo unspecified)	i	i	i	i	i
Cc1nn(C)c(C)c1S(=O)(=O)NC1CCCC1	i	i	i	i	i
COCCCNC(=O)c1ccc2c(c1)nc(C)n2-c1cccc(C)c1	i	i	i	i	i
N/C(Cc1ccc(Cl)c(Cl)c1)=N\OC(=O)c1cccs1	i	i	i	i	i
CSc1c(C#N)c(N)nc2sc(C(=O)c3ccc(Cl)c(Cl)c3)c(N)c12	-5.2*	i	i	i	i
Cc1nnc(N/N=C/c2cccc(OCc3ccc(Cl)c(Cl)c3)c2)n1N	i	i	i	i	i
SMILES	MrgX1 antagonist	MrgX1 ag	MrgX1 allo act	RGS4 inh	RGS4 pot
COc1ccc(/C=C2\Oc3cc(OCC(N)=O)ccc3C2=O)cc1OC	-5.4*	i	i	i	-8.2*
COCCN=c1scc(-c2cccs2)n1/N=C(\C)c1ccco1	i	i	15*	i	i
COCCN(Cc1ccccc1)C(=O)c1cc(-c2ccc(OC)c(OC)c2)nc2ccccc12	i	i	i	i	-8.7*
CSc1ccccc1NC(=O)c1cc2ncc(Br)cn2n1	i	i	i	i	i
COC(=O)c1cc2c(=O)c3ccccc3oc2nc1C	i	i	i	i	i
Cc1ccccc1C(=O)Nc1cccc(C(=O)Nc2ccccc2C(=O)O)c1	i	i	i	i	i
CC1CC1C(=O)N(C)CC(=O)Nc1cccc(F)c1 (stereo unspecified)	i	i	i	i	i
COCCN1CCN(C(=O)c2cc(COc3ccc(Cl)cc3OC)on2)CC1	i	i	i	i	i
NC(=S)c1cc2ccc(O)cc2oc1=O	/	/	/	i	i
COc1ccnc(CSC(N)=Nc2ccccc2OC)c1	i	i	i	i	i
CCn1nc(NS(=O)(=O)c2ccccc2[N+](=O)[O-])c2cc3ccc(C)cc3nc21	i	i	9.2*	i	i
CC(C)C[C@H](NC(=O)c1cc2cc(Cl)ccc2n1C)C(=O)N1CCC(C(=O)O)CC1	i	i	i	i	i
CC1=C(C)/C(=N\OS(=O)(=O)c2ccc(C)cc2)C=CC1=O	-5.2*	i	i	/	/
O=C(NCCO)C(=O)Nc1cc2c3c(c1)CC(=O)N3CCC2	i	i	i	i	i
Cc1cccc(NC(=O)/C(C#N)=C/c2cccc([N+](=O)[O-])c2)n1	i	i	i	i	i
CC(C)=CCCC1(C)C=Cc2c(c(C)cc3c2[nH]c2cc(O)ccc23)O1 (stereo unspecified)	i	i	i	i	i
COc1ccc(CN(C(=O)CSc2nnc(-c3ccccc3F)o2)c2ccc(F)cc2)cc1	i	i	i	i	-7.8*
O=C(CNS(=O)(=O)c1ccc([N+](=O)[O-])cc1)N/N=C\c1ccc(O)cc1	-6.1*	i	9.1*	i	i
O=C(O)c1ccc(CNC(=O)c2ccc3c(c2)C(=O)N(Cc2cccnc2)C3=O)cc1	-4.9*	i	i	i	i
Cc1cc(Cl)c(S(=O)(=O)N/N=C/c2ccc3c(c2)OCO3)c(Cl)c1	i	i	i	i	-8.2*
Cn1c(Cc2cccc3ccccc23)nnc1SCC(=O)N1CCN(c2ccccc2)CC1	i	i	i	i	i
COc1ccc(CN(C(=O)c2cc3ccccc3oc2=O)C2CCS(=O)(=O)C2)cc1 (stereo unspecified)	i	i	i	i	i

Source: PubChem BioAssay (Johns Hopkins Ion Channel Center)
